Assay results taken from ChEMBL document CHEMBL1158829, “Oxygenated pimarane diterpenes from Kaempferia marginata” (J Nat Prod, 2005).
In brackets after ≈: the same amount, converted by molar mass.

What was measured:
[1] = test system: Mycobacterium tuberculosis; assay: Antitubercular activity against Mycobacterium tuberculosis H37Ra after 4 days by microplate alamar blue assay; type: functional; details: 96 h
Procedure, shortened: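 Mycobacterium tuberculosis H37Ra tested by Microplate Alamar Blue Assay, reporting minimum inhibitory concentration (MIC). Rifampicin, kanamycin and isoniazid were the positive controls.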

Plasmodium falciparum = assay: Antimalarial activity against multidrug-resistant Plasmodium falciparum K1 after 42 hrs by [3H]hypoxanthine uptake; type: functional, organism-based
Procedure, shortened: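 Plasmodium falciparum K1 (multidrug-resistant) was kept in continuous culture. In vitro activity was quantified with a microculture radioisotope technique.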

Candida albicans = assay: Antifungal activity against Candida albicans ATCC 90028 by XTT assay; type: functional, organism-based
Procedure, shortened: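 Candida albicans ATCC 90028 tested by a tetrazolium/formazan colorimetric method, with IC50 as the read-out. Amphotericin B served as the positive control and DMSO as the negative control.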

Row | Structure (SMILES) | MIC [1] [µg/mL] | IC50 (Plasmodium falciparum) [µg/mL] | IC50 (Candida albicans) [µg/mL]
1 | C=C[C@]1(C)C=C2CC[C@]3(C)[C@](C)(CC[C@H](C(C)=O)[C@]3(C)O)[C@@]2(C)CC1 | 50 (≈ 145 µM) |  | 
2 | C=C[C@]1(C)C=C2CC[C@H]3C(C)(C)CC[C@H](O)[C@]3(C)[C@H]2[C@H](O)C1 |  | 3.2 (≈ 10.5 µM) | 
3 | C=C[C@]1(C)C=C2CC[C@H]3C(C)(C)C[C@H](O)[C@H](O)[C@]3(C)[C@H]2[C@H](O)C1 | > 100 | 8.8 (≈ 27.5 µM) | 17.5 (≈ 54.6 µM)
4 | C=C[C@]1(C)C=C2CC[C@]3(C)[C@](C)(CCC[C@]3(C)O)[C@@]2(C)CC1 | 25 (≈ 82.6 µM) |  | 
5 | C=C[C@]1(C)C=C2[C@H](O)C[C@H]3C(C)(C)CC[C@H](O)[C@]3(C)[C@H]2[C@H](O)C1 | > 100 |  | 
6 | C=C[C@]1(C)C=C2C(=O)C[C@H]3C(C)(C)C[C@H](O)[C@H](O)[C@]3(C)[C@H]2CC1 | > 100 |  | 
